Source: ChEMBL document CHEMBL4689842, “EUbOPEN Chemogenomics Library wave 1” (2021)

Columns and labels:
Type in all cases: toxicity, cell-based
U2OS = test: Incucyte cell viability with U2OS; conditions: human, 10 µM, compound concentration 10 uM; also: filed as whole numbers so only -1 and 0 and 1 occur
Fibroblast [1] = test: Incucyte cell viability with human fibroblast; conditions: 10 µM, compound concentration 10 uM; also: filed as whole numbers so only -1 and 0 and 1 occur
Fibroblast [2] = test: Multiplex assay against human fibroblast
Procedure, shortened: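 Live cells carried four stains from seeding: Hoechst33342, BioTracker Green Microtubule Cytoskeleton Dye, MitoTracker Red and Annexin V Alexa Fluor 680. They were imaged on a CQ1 microscope at 37°C and 5% CO2 after compound addition. Using CellPathfinder machine-learning gating, cells were split into Hoechst high-intensity objects or normal cells, normal cells into healthy, pyknosed or fragmented nuclei, and pyknosed cells into mitotic or apoptotic; tubulin, mitochondrial-mass and membrane-permeability phenotypes are per cents of healthy-nucleus cells.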

HEK-293T = test: Incucyte cell viability with HEK293T; conditions: human, 10 µM, compound concentration 10 uM; also: filed as whole numbers so only -1 and 0 and 1 occur
[3] = 0 h, replicate number 1, timepoint 0 hours
[4] = 6 h, replicate number 1, timepoint 6 hours
[5] = 12 h, replicate number 1, timepoint 12 hours
[6] = 18 h, replicate number 1, timepoint 18 hours
[7] = 18 h, replicate number 2, timepoint 18 hours
[8] = 24 h, replicate number 1, timepoint 24 hours
[9] = 12 h, 1 µM, compound concentration 1 uM, replicate 1
[10] = 12 h, 1 µM, compound concentration 1 uM, replicate 2
[11] = 12 h, 10 µM, compound concentration 10 uM, replicate 1
[12] = 12 h, 10 µM, compound concentration 10 uM, replicate 2
[13] = 24 h, 1 µM, compound concentration 1 uM, replicate 1
[14] = 24 h, 1 µM, compound concentration 1 uM, replicate 2
[15] = 24 h, 10 µM, compound concentration 10 uM, replicate 1
[16] = 24 h, 10 µM, compound concentration 10 uM, replicate 2
[17] = 48 h, 1 µM, compound concentration 1 uM, replicate 1
[18] = 48 h, 1 µM, compound concentration 1 uM, replicate 2
[19] = 48 h, 10 µM, compound concentration 10 uM, replicate 1
[20] = 48 h, 10 µM, compound concentration 10 uM, replicate 2

Nc1ccc(C(=O)Nc2cccc(-c3nc(N4CCOCC4)c4oc5ncccc5c4n3)c2)cn1
Growth Rate (U2OS; [3]): 0
Growth Rate (U2OS; [4]): 1
Growth Rate (U2OS; [5]): 0
Growth Rate (U2OS; [6]): 0
Growth Rate (U2OS; [7]): 1
Growth Rate (U2OS; [8]): 0
Growth Rate (Fibroblast [1]; [3]): 0
Growth Rate (Fibroblast [1]; [4]): 0
Growth Rate (Fibroblast [1]; [5]): 0
Growth Rate (Fibroblast [1]; [6]): 0
Growth Rate (Fibroblast [1]; [7]): 1
Growth Rate (Fibroblast [1]; [8]): 0
Population Apoptotic (%) (Fibroblast [2]; [9]): 63%
Population Fragmented Nuclei (%) (Fibroblast [2]; [9]): 24%
Population Healthy Nuclei (%) (Fibroblast [2]; [9]): 43%
Population Hoechst High Intensity Objects (%) (Fibroblast [2]; [9]): 14%
Population Mitochondria Different-Phenotype (%) (Fibroblast [2]; [9]): 4%
Population Mitotic Cells (%) (Fibroblast [2]; [9]): 36%
Population Normal (%) (Fibroblast [2]; [9]): 85%
Population Pyknosed Nuclei (%) (Fibroblast [2]; [9]): 31%
Population Tubulin-Different-Phenotype (%) (Fibroblast [2]; [9]): 60%
Total Cell Count (Fibroblast [2]; [9]): 134
Population Apoptotic (%) (Fibroblast [2]; [10]): 9%
Population Fragmented Nuclei (%) (Fibroblast [2]; [10]): 20%
Population Healthy Nuclei (%) (Fibroblast [2]; [10]): 61%
Population Hoechst High Intensity Objects (%) (Fibroblast [2]; [10]): 10%
Population Mitochondria Different-Phenotype (%) (Fibroblast [2]; [10]): 21%
Population Mitotic Cells (%) (Fibroblast [2]; [10]): 90%
Population Normal (%) (Fibroblast [2]; [10]): 89%
Population Pyknosed Nuclei (%) (Fibroblast [2]; [10]): 17%
Population Tubulin-Different-Phenotype (%) (Fibroblast [2]; [10]): 28%
Total Cell Count (Fibroblast [2]; [10]): 55
Population Apoptotic (%) (Fibroblast [2]; [11]): 54%
Population Fragmented Nuclei (%) (Fibroblast [2]; [11]): 57%
Population Healthy Nuclei (%) (Fibroblast [2]; [11]): 28%
Population Hoechst High Intensity Objects (%) (Fibroblast [2]; [11]): 41%
Population Mitochondria Different-Phenotype (%) (Fibroblast [2]; [11]): 9%
Population Mitotic Cells (%) (Fibroblast [2]; [11]): 45%
Population Normal (%) (Fibroblast [2]; [11]): 58%
Population Pyknosed Nuclei (%) (Fibroblast [2]; [11]): 13%
Population Tubulin-Different-Phenotype (%) (Fibroblast [2]; [11]): 80%
Total Cell Count (Fibroblast [2]; [11]): 554
Population Apoptotic (%) (Fibroblast [2]; [12]): 51%
Population Fragmented Nuclei (%) (Fibroblast [2]; [12]): 62%
Population Healthy Nuclei (%) (Fibroblast [2]; [12]): 15%
Population Hoechst High Intensity Objects (%) (Fibroblast [2]; [12]): 19%
Population Mitochondria Different-Phenotype (%) (Fibroblast [2]; [12]): 76%
Population Mitotic Cells (%) (Fibroblast [2]; [12]): 48%
Population Normal (%) (Fibroblast [2]; [12]): 80%
Population Pyknosed Nuclei (%) (Fibroblast [2]; [12]): 22%
Population Tubulin-Different-Phenotype (%) (Fibroblast [2]; [12]): 90%
Total Cell Count (Fibroblast [2]; [12]): 69
Population Apoptotic (%) (Fibroblast [2]; [13]): 38%
Population Fragmented Nuclei (%) (Fibroblast [2]; [13]): 38%
Population Healthy Nuclei (%) (Fibroblast [2]; [13]): 39%
Population Hoechst High Intensity Objects (%) (Fibroblast [2]; [13]): 16%
Population Mitochondria Different-Phenotype (%) (Fibroblast [2]; [13]): 3%
Population Mitotic Cells (%) (Fibroblast [2]; [13]): 61%
Population Normal (%) (Fibroblast [2]; [13]): 83%
Population Pyknosed Nuclei (%) (Fibroblast [2]; [13]): 21%
Population Tubulin-Different-Phenotype (%) (Fibroblast [2]; [13]): 64%
Total Cell Count (Fibroblast [2]; [13]): 169
Population Apoptotic (%) (Fibroblast [2]; [14]): 21%
Population Fragmented Nuclei (%) (Fibroblast [2]; [14]): 28%
Population Healthy Nuclei (%) (Fibroblast [2]; [14]): 52%
Population Hoechst High Intensity Objects (%) (Fibroblast [2]; [14]): 5%
Population Mitochondria Different-Phenotype (%) (Fibroblast [2]; [14]): 42%
Population Mitotic Cells (%) (Fibroblast [2]; [14]): 78%
Population Normal (%) (Fibroblast [2]; [14]): 95%
Population Pyknosed Nuclei (%) (Fibroblast [2]; [14]): 18%
Population Tubulin-Different-Phenotype (%) (Fibroblast [2]; [14]): 27%
Total Cell Count (Fibroblast [2]; [14]): 57
Population Apoptotic (%) (Fibroblast [2]; [15]): 68%
Population Fragmented Nuclei (%) (Fibroblast [2]; [15]): 53%
Population Healthy Nuclei (%) (Fibroblast [2]; [15]): 32%
Population Hoechst High Intensity Objects (%) (Fibroblast [2]; [15]): 46%
Population Mitochondria Different-Phenotype (%) (Fibroblast [2]; [15]): 30%
Population Mitotic Cells (%) (Fibroblast [2]; [15]): 31%
Population Normal (%) (Fibroblast [2]; [15]): 53%
Population Pyknosed Nuclei (%) (Fibroblast [2]; [15]): 13%
Population Tubulin-Different-Phenotype (%) (Fibroblast [2]; [15]): 76%
Total Cell Count (Fibroblast [2]; [15]): 514
Population Apoptotic (%) (Fibroblast [2]; [16]): 84%
Population Fragmented Nuclei (%) (Fibroblast [2]; [16]): 60%
Population Healthy Nuclei (%) (Fibroblast [2]; [16]): 5%
Population Hoechst High Intensity Objects (%) (Fibroblast [2]; [16]): 19%
Population Mitochondria Different-Phenotype (%) (Fibroblast [2]; [16]): 100%
Population Mitotic Cells (%) (Fibroblast [2]; [16]): 15%
Population Normal (%) (Fibroblast [2]; [16]): 80%
Population Pyknosed Nuclei (%) (Fibroblast [2]; [16]): 34%
Population Tubulin-Different-Phenotype (%) (Fibroblast [2]; [16]): 100%
Total Cell Count (Fibroblast [2]; [16]): 80
Population Apoptotic (%) (Fibroblast [2]; [17]): 66%
Population Fragmented Nuclei (%) (Fibroblast [2]; [17]): 47%
Population Healthy Nuclei (%) (Fibroblast [2]; [17]): 45%
Population Hoechst High Intensity Objects (%) (Fibroblast [2]; [17]): 17%
Population Mitochondria Different-Phenotype (%) (Fibroblast [2]; [17]): 0%
Population Mitotic Cells (%) (Fibroblast [2]; [17]): 33%
Population Normal (%) (Fibroblast [2]; [17]): 82%
Population Pyknosed Nuclei (%) (Fibroblast [2]; [17]): 7%
Population Tubulin-Different-Phenotype (%) (Fibroblast [2]; [17]): 60%
Total Cell Count (Fibroblast [2]; [17]): 190
Population Apoptotic (%) (Fibroblast [2]; [18]): 0%
Population Fragmented Nuclei (%) (Fibroblast [2]; [18]): 58%
Population Healthy Nuclei (%) (Fibroblast [2]; [18]): 41%
Population Hoechst High Intensity Objects (%) (Fibroblast [2]; [18]): 25%
Population Mitochondria Different-Phenotype (%) (Fibroblast [2]; [18]): 3%
Population Mitotic Cells (%) (Fibroblast [2]; [18]): 0%
Population Normal (%) (Fibroblast [2]; [18]): 74%
Population Pyknosed Nuclei (%) (Fibroblast [2]; [18]): 0%
Population Tubulin-Different-Phenotype (%) (Fibroblast [2]; [18]): 76%
Total Cell Count (Fibroblast [2]; [18]): 205
Population Apoptotic (%) (Fibroblast [2]; [19]): 51%
Population Fragmented Nuclei (%) (Fibroblast [2]; [19]): 51%
Population Healthy Nuclei (%) (Fibroblast [2]; [19]): 25%
Population Hoechst High Intensity Objects (%) (Fibroblast [2]; [19]): 49%
Population Mitochondria Different-Phenotype (%) (Fibroblast [2]; [19]): 46%
Population Mitotic Cells (%) (Fibroblast [2]; [19]): 48%
Population Normal (%) (Fibroblast [2]; [19]): 50%
Population Pyknosed Nuclei (%) (Fibroblast [2]; [19]): 23%
Population Tubulin-Different-Phenotype (%) (Fibroblast [2]; [19]): 78%
Total Cell Count (Fibroblast [2]; [19]): 516
Population Apoptotic (%) (Fibroblast [2]; [20]): 100%
Population Fragmented Nuclei (%) (Fibroblast [2]; [20]): 82%
Population Healthy Nuclei (%) (Fibroblast [2]; [20]): 14%
Population Hoechst High Intensity Objects (%) (Fibroblast [2]; [20]): 67%
Population Mitotic Cells (%) (Fibroblast [2]; [20]): 0%
Population Normal (%) (Fibroblast [2]; [20]): 32%
Population Pyknosed Nuclei (%) (Fibroblast [2]; [20]): 2%
Population Tubulin-Different-Phenotype (%) (Fibroblast [2]; [20]): 73%
Total Cell Count (Fibroblast [2]; [20]): 323
Growth Rate (HEK-293T; 0 h, replicate number 2, timepoint 0 hours): 0
Growth Rate (HEK-293T; [4]): 0
Growth Rate (HEK-293T; [5]): 0
Growth Rate (HEK-293T; [6]): 0
Growth Rate (HEK-293T; [8]): 0
